Assays:
Canis familiaris [1] = experiment: Cardiotoxicity in spontaneously respiring dog assessed as time of increase in heart rate at 4 to 8 mg/kg, iv relative to control; format: toxicity, organism-based, Canis lupus familiaris; parameters: dose 4-8 mg/kg, route intravenous; details: in vivo
Outline: (§1)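 Anesthetized, spontaneously respiring dogs. Heart rate was taken from a lead II EKG, and blood pressure from the right femoral artery by transducer. The increase in heart rate (beats/min) was scored on a graded scale with more than 4 dogs per dose, and its duration was recorded. Drugs were dissolved fresh in distilled water, diluted in physiological saline and kept on ice.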

Canis familiaris [2] = experiment: Bronchodilator activity in dog assessed as time of inhibition of carbachol or histamine-induced bronchoconstriction at 4 to 8 mg/kg, iv relative to control; format: functional, Canis lupus familiaris; details: dose mg/kg 4-8
Outline: (§2)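 Dog airway model: anesthetized, cannulated via a nonbreathing valve, with airway pressure changes recorded after iv carbachol (2–4 μg/kg) or histamine diphosphate (20–50 μg/kg) challenge, each agonist in different animals. Compounds were given iv, intraduodenally or intratracheally from fresh aqueous stocks diluted in saline. Duration (h) of inhibition of induced bronchoconstriction was followed, and the two agonist datasets were pooled.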

Canis familiaris [3] = experiment: Bronchodilator activity in dog assessed as time of inhibition of carbachol or histamine-induced bronchoconstriction at 200 to 400 mg/kg, id relative to control; format: functional, Canis lupus familiaris; details: dose mg/kg 200-400; route intraduodenal; outline: as §2
Canis familiaris [4] = experiment: Bronchodilator activity in dog assessed as time of inhibition of carbachol or histamine-induced bronchoconstriction at 380 mg/kg, it relative to control; format: functional, Canis lupus familiaris; details: route endotracheal; outline: as §2
Canis familiaris [5] = experiment: Cardiotoxicity in spontaneously respiring dog assessed as degree of increase in heart rate at 4 to 8 mg/kg, iv relative to control; format: toxicity, organism-based, Canis lupus familiaris; parameters: dose 4-8 mg/kg, route intravenous; details: in vivo; outline: as §1
Canis familiaris [6] = experiment: Bronchodilator activity in dog assessed as degree of inhibition of carbachol or histamine-induced bronchoconstriction at 4 to 8 mg/kg, iv relative to control; format: functional, Canis lupus familiaris; details: dose mg/kg 4-8
Outline: (§3)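 Anesthetized dogs, trachea cannulated with a nonbreathing valve. Bronchoconstriction induced by iv carbachol (2–4 μg/kg) or histamine diphosphate (20–50 μg/kg) in separate animals, and airway pressure recorded by transducer. Drug stocks were made fresh in distilled water, diluted in saline and kept on ice. Read-out was percent inhibition of control constriction, averaged over at least three dogs per dose at the higher dose. Carbachol and histamine data were combined.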

Canis familiaris [7] = experiment: Bronchodilator activity in dog assessed as degree of inhibition of carbachol or histamine-induced bronchoconstriction at 200 to 400 mg/kg, id relative to control; format: functional, Canis lupus familiaris; details: dose mg/kg 200-400; route intraduodenal; outline: as §3
Canis familiaris [8] = experiment: Bronchodilator activity in dog assessed as degree of inhibition of carbachol or histamine-induced bronchoconstriction at 380 mg/kg, it relative to control; format: functional; details: Canis lupus familiaris, route endotracheal; outline: as §3
Canis familiaris [9] = experiment: Cardiotoxicity in spontaneously respiring dog assessed as time of increase in heart rate at 5 to 10 mg/kg, iv relative to control; format: toxicity, organism-based, Canis lupus familiaris; parameters: dose 5-10 mg/kg, route intravenous; details: in vivo; outline: as §1
Canis familiaris [10] = experiment: Bronchodilator activity in dog assessed as time of inhibition of carbachol or histamine-induced bronchoconstriction at 440 to 880 mg/kg, it relative to control; format: functional, Canis lupus familiaris; details: dose mg/kg 440-880; route endotracheal
Outline: (§4)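 Anesthetized dogs with an airway cannula and a nonbreathing valve. Bronchoconstriction was induced by iv carbachol (2–4 μg/kg) or histamine diphosphate (20–50 μg/kg) and read as change in airway pressure by transducer. Each compound was tested against both agonists in different dogs, and the results were combined and averaged. Effect is % inhibition of control constriction, with at least three dogs per dose. Drugs were dissolved fresh in distilled water, diluted in saline and kept on ice.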

Canis familiaris [11] = experiment: Bronchodilator activity in dog assessed as time of inhibition of carbachol or histamine-induced bronchoconstriction at 5 to 10 mg/kg, iv relative to control; format: functional, Canis lupus familiaris; details: dose mg/kg 5-10; outline: as §4
Canis familiaris [12] = experiment: Cardiotoxicity in spontaneously respiring dog assessed as degree of increase in heart rate at 5 to 10 mg/kg, iv relative to control; format: toxicity, organism-based, Canis lupus familiaris; parameters: dose 5-10 mg/kg, route intravenous; details: in vivo; outline: as §1
Canis familiaris [13] = experiment: Bronchodilator activity in dog assessed as degree of inhibition of carbachol or histamine-induced bronchoconstriction at 440 to 880 mg/kg, it relative to control; format: functional, Canis lupus familiaris; details: dose mg/kg 440-880; route endotracheal; outline: as §3
Canis familiaris [14] = experiment: Bronchodilator activity in dog assessed as degree of inhibition of carbachol or histamine-induced bronchoconstriction at 5 to 10 mg/kg, iv relative to control; format: functional, Canis lupus familiaris; details: dose mg/kg 5-10; outline: as §3
Canis familiaris [15] = experiment: Bronchodilator activity in dog assessed as time of inhibition of carbachol or histamine-induced bronchoconstriction at 25 to 50 mg/kg, iv relative to control; format: functional, Canis lupus familiaris; details: dose mg/kg 25-50; outline: as §2
Canis familiaris [16] = experiment: Bronchodilator activity in dog assessed as time of inhibition of carbachol or histamine-induced bronchoconstriction at 520 to 1040 mg/kg, it relative to control; format: functional, Canis lupus familiaris; details: dose mg/kg 520-1040; route endotracheal; outline: as §4
Canis familiaris [17] = experiment: Bronchodilator activity in dog assessed as degree of inhibition of carbachol or histamine-induced bronchoconstriction at 25 to 50 mg/kg, iv relative to control; format: functional, Canis lupus familiaris; details: dose mg/kg 25-50; outline: as §3
Canis familiaris [18] = experiment: Bronchodilator activity in dog assessed as degree of inhibition of carbachol or histamine-induced bronchoconstriction at 520 to 1040 mg/kg, it relative to control; format: functional, Canis lupus familiaris; details: dose mg/kg 520-1040; route endotracheal; outline: as §3
Canis familiaris [19] = experiment: Cardiotoxicity in spontaneously respiring dog assessed as time of increase in heart rate at 400 to 800 mg/kg, it relative to control; format: toxicity, organism-based, Canis lupus familiaris; parameters: dose 400-800 mg/kg, route endotracheal; details: in vivo, inhaled_or_intranasal; outline: as §1
Canis familiaris [20] = experiment: Bronchodilator activity in dog assessed as time of inhibition of carbachol or histamine-induced bronchoconstriction at 400 to 800 mg/kg, it relative to control; format: functional, Canis lupus familiaris; details: dose mg/kg 400-800; route endotracheal; outline: as §2
Canis familiaris [21] = experiment: Cardiotoxicity in spontaneously respiring dog assessed as degree of increase in heart rate at 400 to 800 mg/kg, it relative to control; format: toxicity, organism-based, Canis lupus familiaris; parameters: dose 400-800 mg/kg, route endotracheal; details: in vivo, inhaled_or_intranasal; outline: as §1
Canis familiaris [22] = experiment: Bronchodilator activity in dog assessed as degree of inhibition of carbachol or histamine-induced bronchoconstriction at 400 to 800 mg/kg, it relative to control; format: functional, Canis lupus familiaris; details: dose mg/kg 400-800; route endotracheal; outline: as §3
Canis familiaris [23] = experiment: Cardiotoxicity in spontaneously respiring dog assessed as time of increase in heart rate at 5 to 20 mg/kg, iv relative to control; format: toxicity, organism-based, Canis lupus familiaris; parameters: dose 5-20 mg/kg, route intravenous; details: in vivo
Outline: (§5)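 Anesthetized, spontaneously respiring dogs. Heart rate monitored by lead II EKG; blood pressure from right femoral artery by pressure transducer. Rise in heart rate (beats/min) scored ±=5-15, +=20-40, ++=40-60, +++=>60, n>4/dose; duration of the rise in h. Drug stocks freshly made in distilled water, diluted in physiological saline, kept on ice.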

Canis familiaris [24] = experiment: Bronchodilator activity in dog assessed as time of inhibition of carbachol or histamine-induced bronchoconstriction at 5 to 20 mg/kg, iv relative to control; format: functional, Canis lupus familiaris; details: dose mg/kg 5-20
Outline: (§6)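 Dog with airway cannulated through a nonbreathing valve. Bronchoconstriction induced by iv carbachol (2–4 µg/kg) or histamine diphosphate (20–50 µg/kg); airway pressure recorded by pressure transducer. Each compound tested against both agonists in different animals, and results were combined and averaged. Bronchodilation = % inhibition of control constriction; degree scored as +, ++, +++ (20-45, 45-70, >70%) from higher dose, ≥3 dogs/dose; duration in h.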

Canis familiaris [25] = experiment: Cardiotoxicity in spontaneously respiring dog assessed as degree of increase in heart rate at 5 to 20 mg/kg, iv relative to control; format: toxicity, organism-based, Canis lupus familiaris; parameters: dose 5-20 mg/kg, route intravenous; details: in vivo; outline: as §5
Canis familiaris [26] = experiment: Bronchodilator activity in dog assessed as degree of inhibition of carbachol or histamine-induced bronchoconstriction at 5 to 20 mg/kg, iv relative to control; format: functional, Canis lupus familiaris; details: dose mg/kg 5-20; outline: as §6
Canis familiaris [27] = experiment: Cardiotoxicity in spontaneously respiring dog assessed as time of increase in heart rate at 50 to 100 mg/kg, iv relative to control; format: toxicity, organism-based, Canis lupus familiaris; parameters: dose 50-100 mg/kg, route intravenous; details: in vivo
Outline: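 Anesthetized, spontaneously respiring dogs. Heart rate monitored by lead II EKG, with blood pressure taken from the right femoral artery by pressure transducer and recorded on a polygraph. Drug stocks made fresh in distilled water, diluted in physiological saline and kept on ice. Dosing was iv, id or it as listed. The duration of the heart-rate increase was recorded in h, with more than 4 dogs per dose.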

Canis familiaris [28] = experiment: Bronchodilator activity in dog assessed as time of inhibition of carbachol or histamine-induced bronchoconstriction at 50 to 100 mg/kg, iv relative to control; format: functional, Canis lupus familiaris; details: dose mg/kg 50-100; outline: as §4
Canis familiaris [29] = experiment: Cardiotoxicity in spontaneously respiring dog assessed as degree of increase in heart rate at 50 to 100 mg/kg, iv relative to control; format: toxicity, organism-based, Canis lupus familiaris; parameters: dose 50-100 mg/kg, route intravenous; details: in vivo; outline: as §1
Canis familiaris [30] = experiment: Bronchodilator activity in dog assessed as degree of inhibition of carbachol or histamine-induced bronchoconstriction at 50 to 100 mg/kg, iv relative to control; format: functional, Canis lupus familiaris; details: dose mg/kg 50-100; outline: as §3

## CCCC(=O)Oc1ccc([C@@H](O)CNC(C)(C)C)cc1OC(=O)CCC.Cl
Canis familiaris [1]
  Time: < 1 h
Canis familiaris [2]
  Time: <2 h
Canis familiaris [3]
  Time: >3 h
Canis familiaris [4]
  Time: <2 h
Canis familiaris [5]
  Activity: 20 beats/min
Canis familiaris [6]
  inhibition (INH): >70%
Canis familiaris [7]
  inhibition (INH): >70%
Canis familiaris [8]
  inhibition in vivo at 380 mg/kg: > 70%

## CS(=O)(=O)O.Cc1ccc(C(=O)Oc2ccc([C@@H](O)CNC(C)(C)C)cc2O)cc1
Canis familiaris [9]
  Time: < 0.5 h
Canis familiaris [10]
  Time: <2 h
Canis familiaris [11]
  Time: >3 h
Canis familiaris [12]
  Activity: 40 beats/min
Canis familiaris [13]
  inhibition (INH): 45%
Canis familiaris [14]
  inhibition (INH): 45%

## CS(=O)(=O)O.Cc1ccc(C(=O)Oc2ccc([C@@H](O)CNC(C)(C)C)cc2OC(=O)c2ccccc2)cc1
Canis familiaris [15]
  Time: 2 h
Canis familiaris [16]
  Time: 2 h
Canis familiaris [17]
  inhibition (INH): >70%
Canis familiaris [18]
  inhibition (INH): 45%

## CCCC(C)(C)C(=O)Oc1ccc([C@@H](O)CNC(C)(C)C)cc1OC(=O)C(C)(C)CCC.CS(=O)(=O)O
Canis familiaris [11]
  Time: <1 h
Canis familiaris [14]
  inhibition (INH): 45%

## COc1ccc(C(=O)Oc2ccc([C@@H](O)CNC(C)(C)C)cc2O)cc1.Cl
Canis familiaris [19]
  Time: < 0.5 h
Canis familiaris [20]
  Time: <2 h
Canis familiaris [21]
  Activity: 20%
Canis familiaris [22]
  inhibition (INH): 45%

## CC(C)CC(=O)Oc1ccc([C@@H](O)CNC(C)(C)C)cc1O.CS(=O)(=O)O
Canis familiaris [23]
  Time: < 1 h
Canis familiaris [24]
  Time: <2 h
Canis familiaris [25]
  Activity: 40%
Canis familiaris [26]
  inhibition (INH): 45%

## CS(=O)(=O)O.Cc1cccc(C(=O)Oc2ccc([C@@H](O)CNC(C)(C)C)cc2O)c1
Canis familiaris [27]
  Time: < 0.5 h
Canis familiaris [10]
  Time: <2 h
Canis familiaris [28]
  Time: <2 h
Canis familiaris [29]
  Activity: 40 beats/min
Canis familiaris [13]
  inhibition (INH): >70%
Canis familiaris [30]
  inhibition (INH): >70%

Reference: ChEMBL document CHEMBL3272249, “Esters of N-tert-butylarterenol. Long-acting new bronchodilators with reduced cardiac effects” (J Med Chem, 1976)
